The term IC50 denotes the midpoint of a concentration-inhibition curve. By CC50 is commonly meant the concentration giving 50% cytotoxicity.

System in the first data set: not listed separately
The data set can be described thus: Selectivity index, ratio of CC50 for cytotoxicity against Balb/c mouse peritoneal macrophages to IC50 for antileishmanial activity against Leishmania amazonensis MHOM/BR/77/LTB0016 promastigotes. To be noted: read-out: Ratio CC50/IC50. In kind it is toxicity. An outline of the steps:
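SI calculated as macrophage CC50 divided by promastigote IC50. Both values come from 72 h assays: macrophages in RPMI at 37 °C and promastigotes in Schneider's medium at 26 °C with resazurin read-out.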
Regarding `CC1(Cc2ccc(-c3ccccc3)c(F)c2)CC(S(=O)(=O)c2ccc(F)cc2)=C(c2ccc(/C(N)=N/O)cc2)O1` (stereo not drawn), the selectivity ratio was 2.
Regarding `CC1(Cc2ccc(-c3ccccc3)cc2)CC(S(=O)(=O)c2ccc(F)cc2)=C(c2ccc(/C(N)=N/O)cc2)O1` (stereo not drawn), the selectivity ratio is 2.3.
With `CC1(Cc2cccc(C(F)(F)F)c2)CC(S(=O)(=O)c2ccc(F)cc2)=C(c2ccc(/C(N)=N/O)cc2)O1` (stereo not drawn), the selectivity ratio was found to be 7.4.
For `Cc1ccc(CC2(C)CC(S(=O)(=O)c3ccc(F)cc3)=C(c3ccc(/C(N)=N/O)cc3)O2)cc1` (stereo not drawn), the selectivity ratio was 2.3.
`CC1(Cc2ccccc2)CC(S(=O)(=O)c2ccc(F)cc2)=C(c2cccc(/C(N)=N/O)c2)O1` (stereo not drawn): the selectivity ratio was above 2.7.
The same measure, in the same setting: then `COc1cc(CC2(C)CC(S(=O)(=O)c3ccc(F)cc3)=C(c3ccc(/C(N)=N/O)cc3)O2)cc(OC)c1OC` (stereo not drawn), with 2; and `CC1(C/C=C/c2ccc(C(F)(F)F)cc2)CC(S(=O)(=O)c2ccc(F)cc2)=C(c2ccc(/C(N)=N/O)cc2)O1` (stereo not drawn), with 2.6; and `N=C(N)c1ccc(OCCCCCOc2ccc(C(=N)N)cc2)cc1` [PENTAMIDINE], with 1.5.

System in a further data set: not listed separately
The data set can be described thus: Solubility of the compound in RPMI 1640 medium. The format is physicochemical.
Settings: not given
As for `CC1(Cc2cccc(CO)c2)CC(S(=O)(=O)c2ccc(F)cc2)=C(c2ccc(/C(N)=N/O)cc2)O1` (stereo not drawn), the solubility result is “Insoluble”.
As for `CC1(Cc2ccc(CO)cc2)CC(S(=O)(=O)c2ccc(F)cc2)=C(c2ccc(/C(N)=N/O)cc2)O1` (stereo not drawn), the solubility result is “Insoluble”.
For `CC1(Cc2ccccc2)CC(S(=O)(=O)c2ccc(F)cc2)=C(c2cccc(/C(N)=N/O)c2)O1` (stereo not drawn), the solubility entry is listed as “Insoluble”.

System in the next data set: not listed separately
The data set can be described thus: Solubility of the compound in Schneider's insect medium supplemented with 10% HIFCS. The format is physicochemical.
Settings: not given
On to `CC1(Cc2cccc(/C(N)=N/O)c2)CC(S(=O)(=O)c2ccc(F)cc2)=C(c2ccc(/C(N)=N/O)cc2)O1` (stereo not drawn), for which the solubility result is recorded as “Insoluble”.
Still for that read-out and setting: then `CC1(Cc2cccc(CO)c2)CC(S(=O)(=O)c2ccc(F)cc2)=C(c2ccc(/C(N)=N/O)cc2)O1` (stereo not drawn), with “Insoluble”; and `CC1(Cc2ccc(CO)cc2)CC(S(=O)(=O)c2ccc(F)cc2)=C(c2ccc(/C(N)=N/O)cc2)O1` (stereo not drawn), with “Insoluble”; and `CC1(Cc2ccc(/C(N)=N/O)cc2)CC(S(=O)(=O)c2ccc(F)cc2)=C(c2ccc(/C(N)=N/O)cc2)O1` (stereo not drawn), with “Insoluble”.

Another data set has as its system Leishmania amazonensis. The data set can be described thus: Antileishmanial activity against Leishmania amazonensis MHOM/BR/77/LTB0016 promastigotes after 72 hrs by resazurin dye based assay. In kind it is functional, organism-based. To be noted: MHOM/BR/77/LTB0016, 72 h. The method in brief:
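Promastigotes grown in Schneider's insect medium with 10% HIFCS, started at 1.0×10^6 cells/mL with or without a range of compound concentrations, 26 °C for 72 h. Viability read by resazurin. IC50 by logarithmic regression. Three independent experiments in triplicate, mean ± SD.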
As for `CC1(Cc2cccc(/C(N)=N/O)c2)CC(S(=O)(=O)c2ccc(F)cc2)=C(c2ccc(/C(N)=N/O)cc2)O1` (stereo not drawn), the IC50 was above 100 µM.
As for `CC1(Cc2cccc(CO)c2)CC(S(=O)(=O)c2ccc(F)cc2)=C(c2ccc(/C(N)=N/O)cc2)O1` (stereo not drawn), the IC50 was above 100 µM.
For the compound `CC1(Cc2ccc(CO)cc2)CC(S(=O)(=O)c2ccc(F)cc2)=C(c2ccc(/C(N)=N/O)cc2)O1` (stereo not drawn), the IC50 was above 100 µM.
The same measure, in the same setting: then `CC1(Cc2ccc(-c3ccccc3)c(F)c2)CC(S(=O)(=O)c2ccc(F)cc2)=C(c2ccc(/C(N)=N/O)cc2)O1` (stereo not drawn), with 12.2 µM; and `CC1(Cc2ccc(-c3ccccc3)cc2)CC(S(=O)(=O)c2ccc(F)cc2)=C(c2ccc(/C(N)=N/O)cc2)O1` (stereo not drawn), with 14.8 µM.
Take `CC1(Cc2ccc(/C(N)=N/O)cc2)CC(S(=O)(=O)c2ccc(F)cc2)=C(c2ccc(/C(N)=N/O)cc2)O1` (stereo not drawn): the concentration for half-maximal inhibition (IC50) is above 100 µM.
For the compound `CC1(Cc2cccc(C(F)(F)F)c2)CC(S(=O)(=O)c2ccc(F)cc2)=C(c2ccc(/C(N)=N/O)cc2)O1` (stereo not drawn), the IC50 came to 6.7 µM. This lies in the single-digit micromolar range.
As to `Cc1ccc(CC2(C)CC(S(=O)(=O)c3ccc(F)cc3)=C(c3ccc(/C(N)=N/O)cc3)O2)cc1` (stereo not drawn), the IC50 came out at 23.2 µM.
On to `CC1(Cc2ccccc2)CC(S(=O)(=O)c2ccc(F)cc2)=C(c2cccc(/C(N)=N/O)c2)O1` (stereo not drawn), for which the IC50 stood at 74.7 µM. This IC50 is about 3.2-fold higher than that of the compound before.
`COc1cc(CC2(C)CC(S(=O)(=O)c3ccc(F)cc3)=C(c3ccc(/C(N)=N/O)cc3)O2)cc(OC)c1OC` (stereo not drawn) registered a half-maximal inhibitory concentration (IC50) of 45.6 µM.
Regarding `CC1(C/C=C/c2ccc(C(F)(F)F)cc2)CC(S(=O)(=O)c2ccc(F)cc2)=C(c2ccc(/C(N)=N/O)cc2)O1` (stereo not drawn), the IC50 was 17.2 µM.
Still for that read-out and setting: then `N=C(N)c1ccc(OCCCCCOc2ccc(C(=N)N)cc2)cc1` [PENTAMIDINE], with 5.7 µM.

System in a further data set: not listed separately
The data set can be described thus: Cytotoxicity against Balb/c mouse peritoneal macrophages assessed as reduction in cell viability after 72 hrs by resazurin assay. In kind it is cell-based, Peritoneal macrophage.
Settings: not given
The method in brief:
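Peritoneal cells collected by lavage in RPMI 1640 with 10% HIFCS, 2 mM L-glutamine, 1 mM pyruvate, streptomycin and penicillin. Adjusted to 1.0×10^6 cells/mL, plated in triplicate, 1 h at 37 °C in 5% CO2, non-adherent cells washed off. […] Three independent experiments, mean ± SD.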
On the technique in general: Alamar Blue is a resazurin reagent that responds to reducing activity.
On to `CC1(Cc2cccc(/C(N)=N/O)c2)CC(S(=O)(=O)c2ccc(F)cc2)=C(c2ccc(/C(N)=N/O)cc2)O1` (stereo not drawn), for which the CC50 at 72 h was determined as 50.2 µM.
As to `CC1(Cc2cccc(CO)c2)CC(S(=O)(=O)c2ccc(F)cc2)=C(c2ccc(/C(N)=N/O)cc2)O1` (stereo not drawn), the CC50 at 72 h is above 100 µM.
Turning to `CC1(Cc2ccc(CO)cc2)CC(S(=O)(=O)c2ccc(F)cc2)=C(c2ccc(/C(N)=N/O)cc2)O1` (stereo not drawn), the CC50 at 72 h is above 100 µM.
Same read-out and setting: with `CC1(Cc2ccc(-c3ccccc3)c(F)c2)CC(S(=O)(=O)c2ccc(F)cc2)=C(c2ccc(/C(N)=N/O)cc2)O1` (stereo not drawn) the figure was 24.5 µM; with `CC1(Cc2ccc(-c3ccccc3)cc2)CC(S(=O)(=O)c2ccc(F)cc2)=C(c2ccc(/C(N)=N/O)cc2)O1` (stereo not drawn), 33.9 µM; with `CC1(Cc2ccc(/C(N)=N/O)cc2)CC(S(=O)(=O)c2ccc(F)cc2)=C(c2ccc(/C(N)=N/O)cc2)O1` (stereo not drawn), 42.2 µM.
`CC1(Cc2cccc(C(F)(F)F)c2)CC(S(=O)(=O)c2ccc(F)cc2)=C(c2ccc(/C(N)=N/O)cc2)O1` (stereo not drawn): the 50% cytotoxic concentration (CC50) at 72 h stood at 49.8 µM.
Regarding `Cc1ccc(CC2(C)CC(S(=O)(=O)c3ccc(F)cc3)=C(c3ccc(/C(N)=N/O)cc3)O2)cc1` (stereo not drawn), the CC50 at 72 h amounted to 54.4 µM.
Same read-out and setting: with `CC1(Cc2ccccc2)CC(S(=O)(=O)c2ccc(F)cc2)=C(c2cccc(/C(N)=N/O)c2)O1` (stereo not drawn) the figure was above 200 µM; with `COc1cc(CC2(C)CC(S(=O)(=O)c3ccc(F)cc3)=C(c3ccc(/C(N)=N/O)cc3)O2)cc(OC)c1OC` (stereo not drawn), 92.3 µM; with `CC1(C/C=C/c2ccc(C(F)(F)F)cc2)CC(S(=O)(=O)c2ccc(F)cc2)=C(c2ccc(/C(N)=N/O)cc2)O1` (stereo not drawn), 43.9 µM.

The values are drawn from ChEMBL document CHEMBL4196020, “Original antileishmanial hits: Variations around amidoximes” (Eur J Med Chem, 2018).
